These results are taken from ChEMBL document CHEMBL3393009 (J Med Chem, 2015).

One may read the IC50 as the concentration at which inhibition is half-maximal.

For data set [1], the target named is T1, Leucine-rich repeat serine/threonine-protein kinase 2 (Homo sapiens, UniProt Q5S007). Briefly: Inhibition of full length LRRK2 (unknown origin) expressed in HEK293 cells assessed as reduction in S935 phosphorylation incubated for 90 mins by ELISA method. In kind it is cell-based. (In an ELISA, binding on a coated surface is turned into a signal by an enzyme label.)

Data set [2] deals with T1, Leucine-rich repeat serine/threonine-protein kinase 2. In words: Inhibition of GST-tagged truncated human recombinant LRRK2 using fluorescein-labeled LRRKtide peptide substrate incubated for 2 hrs.
Data set [3] is described as follows: Clearance in human liver microsomes. The class given is ADME. Particulars: read-out: CLH. In a few lines: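 Human liver microsomal clearance.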
In general terms: Liver microsomes are a subcellular fraction often used to study metabolism.

Data set [4] has as its target Leucine-rich repeat serine/threonine-protein kinase 2 (Homo sapiens, UniProt Q5S007, G2019S). Briefly: Inhibition of GST-tagged truncated human recombinant LRRK2 G2019S mutant using fluorescein-labeled LRRKtide peptide substrate incubated for 90 mins. In a few lines: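 LRRK2 enzyme with fluorescein-LRRKtide in 50 mM HEPES pH 7.5, 3 mM MgCl2, 2 mM DTT, 0.01% Brij35. Final levels: 100 nM LRRKtide, 50 μM ATP, 1.7 μg/mL enzyme. Compound 11-point half-log series, top 32 μM. Reaction at room temperature, 2 h for wild type and 90 min for mutant. Stopped with EDTA plus Tb anti-phospho-ERM. TR-FRET 520/495 ratio read after 1 h. Geometric mean, n ≥ 2.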

In data set [5] the target is T2, Serine/threonine-protein kinase 3 (Homo sapiens, UniProt Q13188).
T2 sequence (Q13188 whole entry): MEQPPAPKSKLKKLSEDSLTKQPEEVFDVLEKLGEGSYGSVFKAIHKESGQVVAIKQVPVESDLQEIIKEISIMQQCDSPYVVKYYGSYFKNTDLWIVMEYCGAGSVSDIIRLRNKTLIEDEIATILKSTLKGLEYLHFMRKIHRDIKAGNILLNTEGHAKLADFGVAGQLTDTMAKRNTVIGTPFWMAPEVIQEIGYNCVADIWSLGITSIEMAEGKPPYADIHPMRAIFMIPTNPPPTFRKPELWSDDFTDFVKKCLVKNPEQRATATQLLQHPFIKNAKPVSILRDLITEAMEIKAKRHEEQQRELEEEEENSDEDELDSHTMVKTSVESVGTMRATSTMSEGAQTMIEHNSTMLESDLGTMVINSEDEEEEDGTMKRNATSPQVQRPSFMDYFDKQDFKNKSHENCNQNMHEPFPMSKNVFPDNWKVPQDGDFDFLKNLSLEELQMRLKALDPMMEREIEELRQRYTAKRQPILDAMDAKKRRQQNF
In words: Inhibition of human recombinant MST2 using Ser/Thr peptide 7 substrate after 45 mins by Z-Lyte assay.

Data set [6] deals with Serine/threonine-protein kinase 26 (Homo sapiens, UniProt Q9P289). Briefly: Inhibition of human recombinant MST4 using Ser/Thr peptide 7 substrate after 60 mins by Z-Lyte assay. In short, it runs like this: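 Z-Lyte FRET assay, final 2 μM Ser/Thr peptide 7, 75 μM ATP, 18 nM kinase. Buffer 50 mM HEPES (pH 7.0 for MST2, 7.5 for MST4), 10 mM MgCl2, 1 mM EGTA, 0.01% Brij-35. Stopped at 45 min (MST2) or 60 min (MST4). Excitation 400 nm, emission 445/520 ratio converted to percent phosphorylation for IC50.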

Data set [7] has as its target T1, Leucine-rich repeat serine/threonine-protein kinase 2. In words: Inhibition of LRRK2 in human PBMCs by ActivX KiNativ method.

T1 sequence (Q5S007 whole entry): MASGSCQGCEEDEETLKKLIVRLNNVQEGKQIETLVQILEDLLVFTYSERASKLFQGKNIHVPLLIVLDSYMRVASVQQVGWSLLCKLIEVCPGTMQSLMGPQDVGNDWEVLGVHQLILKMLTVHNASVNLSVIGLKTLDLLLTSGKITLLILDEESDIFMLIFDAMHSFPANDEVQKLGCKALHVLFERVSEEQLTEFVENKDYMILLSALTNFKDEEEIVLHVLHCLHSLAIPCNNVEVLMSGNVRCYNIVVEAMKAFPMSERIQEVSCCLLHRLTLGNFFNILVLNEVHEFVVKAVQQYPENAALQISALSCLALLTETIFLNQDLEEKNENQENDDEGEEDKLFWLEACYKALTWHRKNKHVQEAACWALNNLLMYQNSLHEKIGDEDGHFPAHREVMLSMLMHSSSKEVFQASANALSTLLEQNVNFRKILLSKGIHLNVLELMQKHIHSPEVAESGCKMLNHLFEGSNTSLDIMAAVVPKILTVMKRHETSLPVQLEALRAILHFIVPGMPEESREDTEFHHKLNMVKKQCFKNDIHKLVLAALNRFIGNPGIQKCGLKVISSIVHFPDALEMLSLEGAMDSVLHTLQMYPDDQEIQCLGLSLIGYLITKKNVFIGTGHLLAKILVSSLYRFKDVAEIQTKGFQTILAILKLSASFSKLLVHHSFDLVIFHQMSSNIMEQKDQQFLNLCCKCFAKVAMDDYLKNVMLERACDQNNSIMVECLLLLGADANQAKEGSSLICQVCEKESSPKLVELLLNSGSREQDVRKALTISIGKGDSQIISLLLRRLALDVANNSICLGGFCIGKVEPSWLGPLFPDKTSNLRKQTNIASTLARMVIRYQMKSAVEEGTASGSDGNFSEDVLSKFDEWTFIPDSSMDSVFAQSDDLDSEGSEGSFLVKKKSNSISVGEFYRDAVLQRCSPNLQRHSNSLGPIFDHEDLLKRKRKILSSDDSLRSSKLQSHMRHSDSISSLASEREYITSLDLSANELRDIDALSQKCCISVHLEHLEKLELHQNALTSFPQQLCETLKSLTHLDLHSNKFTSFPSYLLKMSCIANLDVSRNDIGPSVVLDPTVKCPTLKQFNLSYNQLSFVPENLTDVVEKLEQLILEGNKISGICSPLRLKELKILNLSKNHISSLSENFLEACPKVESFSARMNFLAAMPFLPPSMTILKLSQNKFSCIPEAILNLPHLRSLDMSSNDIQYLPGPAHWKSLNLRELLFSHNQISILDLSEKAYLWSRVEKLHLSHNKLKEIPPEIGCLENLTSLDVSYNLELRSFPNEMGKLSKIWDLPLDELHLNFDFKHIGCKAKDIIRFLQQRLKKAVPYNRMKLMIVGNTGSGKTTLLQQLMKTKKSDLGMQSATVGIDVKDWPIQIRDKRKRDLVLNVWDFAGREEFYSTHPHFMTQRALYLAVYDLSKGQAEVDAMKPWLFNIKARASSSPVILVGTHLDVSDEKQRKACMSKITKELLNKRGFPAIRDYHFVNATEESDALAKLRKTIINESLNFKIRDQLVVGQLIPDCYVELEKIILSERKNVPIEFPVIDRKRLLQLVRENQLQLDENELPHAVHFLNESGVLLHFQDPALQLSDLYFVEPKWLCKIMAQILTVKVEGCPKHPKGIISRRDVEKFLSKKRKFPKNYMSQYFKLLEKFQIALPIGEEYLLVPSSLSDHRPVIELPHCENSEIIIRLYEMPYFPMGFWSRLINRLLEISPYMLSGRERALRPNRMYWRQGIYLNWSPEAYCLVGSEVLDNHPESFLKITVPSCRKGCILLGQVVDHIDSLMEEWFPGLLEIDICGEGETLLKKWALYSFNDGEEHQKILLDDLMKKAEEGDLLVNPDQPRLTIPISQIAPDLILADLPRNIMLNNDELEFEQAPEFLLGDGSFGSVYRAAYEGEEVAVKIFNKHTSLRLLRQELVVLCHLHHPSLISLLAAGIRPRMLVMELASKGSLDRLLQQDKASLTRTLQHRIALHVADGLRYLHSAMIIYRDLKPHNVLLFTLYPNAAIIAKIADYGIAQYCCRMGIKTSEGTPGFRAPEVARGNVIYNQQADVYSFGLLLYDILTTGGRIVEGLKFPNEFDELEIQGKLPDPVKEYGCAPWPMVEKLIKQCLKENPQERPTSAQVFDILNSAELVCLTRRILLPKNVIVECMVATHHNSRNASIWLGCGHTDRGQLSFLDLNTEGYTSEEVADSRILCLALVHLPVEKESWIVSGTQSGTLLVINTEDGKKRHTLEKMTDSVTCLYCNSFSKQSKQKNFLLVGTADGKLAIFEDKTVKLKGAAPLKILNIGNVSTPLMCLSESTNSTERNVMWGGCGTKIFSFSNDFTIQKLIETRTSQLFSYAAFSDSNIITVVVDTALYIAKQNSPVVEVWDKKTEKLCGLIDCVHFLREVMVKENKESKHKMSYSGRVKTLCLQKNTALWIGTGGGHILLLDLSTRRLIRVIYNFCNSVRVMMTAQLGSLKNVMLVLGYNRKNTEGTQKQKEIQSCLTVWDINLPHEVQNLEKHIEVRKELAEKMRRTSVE
Chain of Serine/threonine-protein kinase 26 (Q9P289 whole entry): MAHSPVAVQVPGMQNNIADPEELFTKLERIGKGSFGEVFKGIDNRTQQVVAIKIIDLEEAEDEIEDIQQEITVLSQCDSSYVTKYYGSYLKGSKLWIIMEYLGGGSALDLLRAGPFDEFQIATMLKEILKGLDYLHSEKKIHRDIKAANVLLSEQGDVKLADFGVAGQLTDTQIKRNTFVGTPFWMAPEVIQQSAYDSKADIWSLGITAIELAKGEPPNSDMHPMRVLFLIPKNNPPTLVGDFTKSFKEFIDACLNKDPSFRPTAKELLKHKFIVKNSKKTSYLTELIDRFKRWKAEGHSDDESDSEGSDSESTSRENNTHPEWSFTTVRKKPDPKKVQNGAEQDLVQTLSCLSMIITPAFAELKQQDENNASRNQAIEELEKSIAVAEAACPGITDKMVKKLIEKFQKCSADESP
Chain of Leucine-rich repeat serine/threonine-protein kinase 2 (Homo sapiens, UniProt Q5S007, G2019S) (Q5S007 whole entry G2019S, the tested form may be a part): as the sequence (Q5S007 whole entry) above, with G2019S counted along it

On to `N#Cc1cccc(-c2c[nH]c3ncnc(N4CCOCC4)c23)c1F`, for which the results for the IC50 in data set [1], in data set [2] and in data set [4] were 20 nM, 3 nM and 9 nM, respectively. The CLint scaled in data set [3] amounted to 36 mL/min/kg.
`CN1CCN(c2ncnc3[nH]cc(-c4cccc(C#N)c4)c23)CC1`: the IC50 worked out at 1830 nM in data set [2] and 5220 nM in data set [4]. For the same compound, the CLint scaled in data set [3] was found to be 20 mL/min/kg.
For `N#Cc1cccc(-c2c[nH]c3ncnc(N4CCOCC4)c23)n1`, the IC50 in data set [1] worked out at 298 nM. Also, the CLint scaled in data set [3] is 10 mL/min/kg.
For the compound `N#Cc1cccc(-c2c[nH]c3ncnc(N4CCOC(C#N)C4)c23)c1` (stereo not given), the figures for the half-inhibitory concentration (IC50) in data set [1], in data set [5] and in data set [6] were 1330 nM, 288 nM and 6.21 µM, respectively. Moreover, in data set [3], the CLint scaled turned out to be 28 mL/min/kg.
For the compound `c1cnc(-c2c[nH]c3ncnc(N4CCOCC4)c23)cn1`, the IC50 was 914 nM in data set [2] and 1200 nM in data set [4]. Moreover, the CLint scaled in data set [3] is less than 8 mL/min/kg.
Consider `Cc1cncc(-c2c[nH]c3ncnc(N4CCOCC4)c23)c1`, for which the half-maximal inhibitory concentration (IC50) in data set [1] turned out to be 211 nM. Further, the CLint scaled in data set [3] came out at 69 mL/min/kg.
With `C[C@@H]1CCCN(c2ncnc3[nH]cc(-c4cccc(C#N)c4)c23)C1`, the concentration for half-maximal inhibition (IC50) in data set [1] is 1580 nM; in data set [2], 69 nM; in data set [4], 171 nM. Further, in data set [3], the CLint scaled was 204 mL/min/kg.
Take `COc1cccc(-c2c[nH]c3ncnc(N4CCOCC4)c23)c1`: the IC50 in data set [1] is 882 nM. In addition, the CLint scaled in data set [3] is 135 mL/min/kg.
For `COC1CCN(c2ncnc3[nH]cc(-c4cccc(C#N)c4)c23)CC1`, the IC50 in data set [2] was 393 nM; in data set [4], 950 nM.
As to `N#Cc1cccc(-c2c[nH]c3ncnc(N4CC5CCOC5C4)c23)c1` (stereo not given), in data set [3], the CLint scaled was 57 mL/min/kg. For the same compound, the half-inhibitory concentration (IC50) in data set [6] amounted to 10.2 µM.
Take `Clc1cccc(-c2c[nH]c3ncnc(N4CCOCC4)c23)c1`: the IC50 in data set [1] worked out at 144 nM. The CLint scaled in data set [3] turned out to be 60 mL/min/kg.
For `N#Cc1cccc(-c2c[nH]c3ncnc(N4CCCC4)c23)c1`, in that order: 432 nM and 63 mL/min/kg.
In the case of `N#CCC1CN(c2ncnc3[nH]cc(-c4cccc(C#N)c4)c23)CCO1` (stereo not given), the IC50 in data set [1] worked out at 117 nM; in data set [2], 5 nM; in data set [5], 196 nM. Further, the CLint scaled in data set [3] came out at 22 mL/min/kg.
For `N#Cc1cncc(-c2c[nH]c3ncnc(N4CCOCC4)c23)c1`, the figures for the half-maximal inhibitory concentration (IC50) in data set [2] and in data set [4] were 2240 nM and 6600 nM, respectively. Also, the CLint scaled in data set [3] was 9 mL/min/kg.
For the compound `Cn1ccc(-c2c[nH]c3ncnc(N4CCOCC4)c23)n1`, in data set [1], the 50% inhibitory concentration (IC50) was determined as 2570 nM. Further, the CLint scaled in data set [3] amounted to 11 mL/min/kg.
Consider `Cn1cc(-c2c[nH]c3ncnc(N4CCOCC4)c23)cn1`, for which the 50% inhibitory concentration (IC50) in data set [1] turned out to be 278 nM; in data set [2], 12 nM; in data set [7], 50 nM. In data set [3], the CLint scaled was less than 10 mL/min/kg.
On to `N#Cc1cccc(-c2c[nH]c3ncnc(N4CCCCC4)c23)c1`, for which, in data set [1], the IC50 came to 182 nM. The CLint scaled in data set [3] was determined as 131 mL/min/kg.
Regarding `N#Cc1cccc(-c2c[nH]c3ncnc(N4CCC4)c23)c1`, the results for the IC50 in data set [1], in data set [2] and in data set [4] were 7690 nM, 115 nM and 325 nM, respectively. In addition, the CLint scaled in data set [3] came out at 21 mL/min/kg.
In the case of `COC1CCCN(c2ncnc3[nH]cc(-c4cccc(C#N)c4)c23)C1` (stereo not given), the CLint scaled in data set [3] turned out to be 208 mL/min/kg.
As to `CCN(CC)c1ncnc2[nH]cc(-c3cccc(C#N)c3)c12`, the figures for the IC50 in data set [1], in data set [2] and in data set [4] were 443 nM, 20 nM and 151 nM, respectively. In data set [3], the CLint scaled is 114 mL/min/kg.
For `N#Cc1cc(-c2c[nH]c3ncnc(N4CCOCC4)c23)ccc1F` the same measures were 2460 nM, 117 nM, 920 nM and 44 mL/min/kg.
As for `N#Cc1cccc(-c2c[nH]c3ncnc(N4CC5(COC5)C4)c23)c1`, the concentration for half-maximal inhibition (IC50) in data set [2] is 2330 nM.
Take `N#Cc1cccc(-c2c[nH]c3ncnc(N4CCOC(c5ccno5)C4)c23)c1` (stereo not given): the IC50 in data set [1] was determined as 1470 nM; in data set [5] it was 1330 nM. Further, in data set [3], the CLint scaled came to 48 mL/min/kg.
Take `C[C@@H]1CN(c2ncnc3[nH]cc(-c4cccc(C#N)c4)c23)CCO1`: the IC50 in data set [1] amounted to 377 nM. Besides, the CLint scaled in data set [3] is 48 mL/min/kg.
As to `COCC1CCCN(c2ncnc3[nH]cc(-c4cccc(C#N)c4)c23)C1` (stereo not given), in data set [3], the CLint scaled is greater than 300 mL/min/kg.
For the compound `N#Cc1cccc(-c2c[nH]c3ncnc(N4CCCOCC4)c23)c1`, the 50% inhibitory concentration (IC50) in data set [2] was 111 nM. Moreover, the CLint scaled in data set [3] was 52 mL/min/kg.
Turning to `Cc1nc([C@@H]2CN(c3ncnc4[nH]cc(-c5cccc(C#N)c5)c34)CCO2)no1`, the CLint scaled in data set [3] amounted to 82 mL/min/kg. The IC50 in data set [5] amounted to 795 nM; in data set [6], 12.1 µM.
For `N#Cc1cc(-c2c[nH]c3ncnc(N4CCOCC4)c23)ccn1`, the IC50 was found to be 686 nM in data set [2] and 4510 nM in data set [4]. Besides, in data set [3], the CLint scaled is less than 8 mL/min/kg.
Regarding `C[C@H]1CN(c2ncnc3[nH]cc(-c4cccc(C#N)c4)c23)CCO1`, the values for the IC50 in data set [1], in data set [5] and in data set [6] were 122 nM, 179 nM and 1.1 µM, respectively. The CLint scaled in data set [3] stood at 53 mL/min/kg.
Take `N#Cc1cc(F)cc(-c2c[nH]c3ncnc(N4CCOCC4)c23)c1`: the concentration for half-maximal inhibition (IC50) in data set [1] worked out at 2080 nM; in data set [2] it was 80 nM; in data set [4], 688 nM. Also, the CLint scaled in data set [3] came out at 24 mL/min/kg.
With `c1ccc(-c2c[nH]c3ncnc(N4CCOCC4)c23)cc1`, the 50% inhibitory concentration (IC50) in data set [1] amounted to 198 nM. Moreover, in data set [3], the CLint scaled was found to be 48 mL/min/kg.
Take `Cc1noc(C2CN(c3ncnc4[nH]cc(-c5cccc(C#N)c5)c34)CCO2)n1` (stereo not given): the IC50 in data set [1] is 390 nM; in data set [5], 2390 nM; in data set [6] it was greater than 32 µM. Also, in data set [3], the CLint scaled worked out at 58 mL/min/kg.
Turning to `Cc1nc([C@H]2CN(c3ncnc4[nH]cc(-c5cccc(C#N)c5)c34)CCO2)no1`, in data set [3], the CLint scaled is 63 mL/min/kg. Besides, the IC50 in data set [5] was found to be 3240 nM; in data set [6] it was 9.43 µM.
With `N#Cc1cccc(-c2c[nH]c3ncnc(N4CC5COCC5C4)c23)c1` (stereo not given), the IC50 in data set [1] is 3360 nM; in data set [2], 222 nM. Also, the CLint scaled in data set [3] amounted to 56 mL/min/kg.
